Structures are written as SMILES. The source made the active and inactive calls. The calls are words filed in the database; no cut-off is given here.

The target of data set [1] is Sodium-dependent dopamine transporter (Rattus norvegicus, UniProt P23977). The data set can be described thus: Displacement of 3H-WIN-35428 from DAT in rat striata after 120 mins. In general terms: Displacement assays read how much labelled ligand stays bound in the presence of the test substance.
Data set [2] relates to Rattus norvegicus. The data set can be described thus: Wake promoting activity in rat assessed as total time awake at 100 mg/kg, ip over a period of 3 hrs after dosing. Type of data set: functional. The following applies: route intraperitoneal.
The target of another data set is Cytochrome P450 2C19 (Homo sapiens, UniProt P33261). The data set can be described thus: Inhibition of CYP2C19. Format: ADME.
Chain of Cytochrome P450 2C19 (P33261 whole entry): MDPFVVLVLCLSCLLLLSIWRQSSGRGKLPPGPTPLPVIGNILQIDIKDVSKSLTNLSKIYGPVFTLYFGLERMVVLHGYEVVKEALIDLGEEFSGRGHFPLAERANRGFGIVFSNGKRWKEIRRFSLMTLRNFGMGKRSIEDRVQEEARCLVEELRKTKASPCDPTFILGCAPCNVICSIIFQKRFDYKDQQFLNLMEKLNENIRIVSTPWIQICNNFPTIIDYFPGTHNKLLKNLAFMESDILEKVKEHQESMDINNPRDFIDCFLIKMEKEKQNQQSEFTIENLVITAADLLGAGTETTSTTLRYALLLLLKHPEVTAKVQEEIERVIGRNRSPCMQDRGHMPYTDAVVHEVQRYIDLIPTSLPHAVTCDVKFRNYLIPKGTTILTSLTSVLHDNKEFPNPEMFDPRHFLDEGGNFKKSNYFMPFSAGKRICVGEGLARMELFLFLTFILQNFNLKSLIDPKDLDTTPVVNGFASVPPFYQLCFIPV
The species named for the next data set is Canis familiaris. Kind of data set: Wake promoting activity in dog. Type of data set: functional, organism-based. To be noted: Canis lupus familiaris.
Data set [3] concerns Rattus norvegicus. The data set can be described thus: Wake promoting activity in rat assessed as total time awake at 30 mg/kg, ip over a period of 3 hrs after dosing. Format: functional. The following applies: route intraperitoneal.
The target in another data set is CYP2C19 (Homo sapiens, UniProt P33261). Kind of data set: Inhibition of CYP2C19 at 10 uM. Type of data set: ADME.
Chain of CYP2C19 (P33261 whole entry): as above
In another data set the target is Cytochrome P450 3A4 (Homo sapiens, UniProt P08684). Kind of data set: Inhibition of CYP3A4. Format: ADME.
Chain of Cytochrome P450 3A4 (P08684 whole entry): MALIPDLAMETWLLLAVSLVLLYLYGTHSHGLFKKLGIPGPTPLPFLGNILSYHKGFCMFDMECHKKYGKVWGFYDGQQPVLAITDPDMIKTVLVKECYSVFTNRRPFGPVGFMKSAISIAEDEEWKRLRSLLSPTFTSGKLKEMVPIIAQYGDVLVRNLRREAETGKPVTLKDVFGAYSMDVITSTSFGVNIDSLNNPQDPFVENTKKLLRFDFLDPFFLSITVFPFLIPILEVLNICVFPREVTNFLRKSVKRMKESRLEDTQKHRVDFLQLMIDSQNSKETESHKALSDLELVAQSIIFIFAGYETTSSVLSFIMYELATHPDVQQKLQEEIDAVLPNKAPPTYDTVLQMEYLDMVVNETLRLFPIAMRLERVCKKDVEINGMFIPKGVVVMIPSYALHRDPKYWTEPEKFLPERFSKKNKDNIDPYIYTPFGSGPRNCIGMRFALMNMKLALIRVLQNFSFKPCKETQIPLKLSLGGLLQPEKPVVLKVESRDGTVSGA
The next data set addresses Cytochrome P450 2D6 (Homo sapiens, UniProt P10635). Kind of data set: Inhibition of CYP2D6. Type of data set: ADME.
In data set [4] the test system is Plasma. Kind of data set: Plasma concentration in human at efficacious dose. Format: ADME, cell-free.
The test system of data set [5] is Plasma. Kind of data set: Cmax in rat plasma assessed as 9H-fluoren-9-ol at 116 mg/kg, ip. Format: ADME, organism-based. To be noted: in vivo. Details: dose 116 mg/kg, route intraperitoneal. In outline: (§1)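 Rats received the parent compound at 116 mg/kg ip in 0.5% methylcellulose/0.2% Tween 80. The metabolite was measured in plasma and brain over time. Cmax is given in ng/g, Tmax in h, and AUC0-t in ng h/g. Values are mean ± SEM, n = 3.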

Data set [6] concerns Plasma. The data set can be described thus: Tmax in rat plasma assessed as 9H-fluoren-9-ol at 116 mg/kg, ip. The arrangement: dose 116 mg/kg, route intraperitoneal. Type of data set: ADME, organism-based. To be noted: in vivo. A digest of the protocol: as §1
Data set [7] concerns Plasma. Kind of data set: AUC (0 to t) in rat plasma assessed as 9H-fluoren-9-ol at 116 mg/kg, ip. Type of data set: ADME, organism-based. To be noted: in vivo. Details: dose 116 mg/kg, route intraperitoneal. In outline: as §1
Data set [8] relates to Brain. The data set can be described thus: Cmax in rat brain assessed as 9H-fluoren-9-ol at 116 mg/kg, ip. Type of data set: ADME, organism-based. Details: dose 116 mg/kg, route intraperitoneal. The following applies: in vivo. A digest of the protocol: as §1
The test system of data set [9] is Brain. Kind of data set: Tmax in rat brain assessed as 9H-fluoren-9-ol at 116 mg/kg, ip. Format: ADME, organism-based. Details: dose 116 mg/kg, route intraperitoneal. To be noted: in vivo. In outline:
as §1

The test system of data set [10] is Brain. Kind of data set: AUC (0 to t) in rat brain assessed as 9H-fluoren-9-ol at 116 mg/kg, ip. Type of data set: ADME, organism-based. The following applies: in vivo. The arrangement: dose 116 mg/kg, route intraperitoneal. A digest of the protocol:
as §1

In data set [11] the test system is Plasma. Kind of data set: Cmax in rat plasma assessed as 9H-fluoren-9-one at 116 mg/kg, ip. Type of data set: ADME, organism-based. The arrangement: dose 116 mg/kg, route intraperitoneal. To be noted: in vivo. A digest of the protocol:
as §1

Data set [12] has as its system Plasma. The data set can be described thus: Tmax in rat plasma assessed as 9H-fluoren-9-one at 116 mg/kg, ip. Format: ADME, organism-based. Details: dose 116 mg/kg, route intraperitoneal. The following applies: in vivo. A digest of the protocol: as §1
Data set [13] relates to Plasma. Kind of data set: AUC (0 to t) in rat plasma assessed as 9H-fluoren-9-one at 116 mg/kg, ip. Format: ADME, organism-based. Details: dose 116 mg/kg, route intraperitoneal. To be noted: in vivo. A digest of the protocol:
as §1

Data set [14] concerns Brain. Kind of data set: Cmax in rat brain assessed as 9H-fluoren-9-one at 116 mg/kg, ip. Format: ADME, organism-based. The following applies: in vivo. The arrangement: dose 116 mg/kg, route intraperitoneal. In outline:
as §1

Data set [15] has as its system Brain. Kind of data set: Tmax in rat brain assessed as 9H-fluoren-9-one at 116 mg/kg, ip. The arrangement: dose 116 mg/kg, route intraperitoneal. The following applies: in vivo. Format: ADME, organism-based. A digest of the protocol:
as §1

In data set [16] the test system is Brain. The data set can be described thus: AUC (0 to t) in rat brain assessed as 9H-fluoren-9-one at 116 mg/kg, ip. Type of data set: ADME, organism-based. Details: dose 116 mg/kg, route intraperitoneal. To be noted: in vivo. A digest of the protocol:
as §1

Data set [17] can be described thus: Cmax in rat plasma at 116 mg/kg, ip. Format: ADME, organism-based. Details: dose 116 mg/kg, route intraperitoneal.
The nature of data set [18]: Tmax in rat plasma at 116 mg/kg, ip. Type of data set: ADME, organism-based. Details: dose 116 mg/kg, route intraperitoneal.
For data set [19], the system named is Plasma. The data set can be described thus: AUC (0 to t) in rat plasma at 116 mg/kg, ip. Type of data set: ADME, organism-based. The arrangement: dose 116 mg/kg, route intraperitoneal. The following applies: in vivo.
Data set [20] in a line: Cmax in rat brain at 116 mg/kg, ip. Type of data set: ADME, organism-based. Details: dose 116 mg/kg, route intraperitoneal.
Data set [21] in a line: Tmax in rat brain at 116 mg/kg, ip. Type of data set: ADME, organism-based. The arrangement: dose 116 mg/kg, route intraperitoneal.
Data set [22] relates to Brain. Kind of data set: AUC (0 to t) in rat brain at 116 mg/kg, ip. To be noted: in vivo. The arrangement: dose 116 mg/kg, route intraperitoneal. Type of data set: ADME, organism-based.

Chain of Sodium-dependent dopamine transporter (P23977 whole entry): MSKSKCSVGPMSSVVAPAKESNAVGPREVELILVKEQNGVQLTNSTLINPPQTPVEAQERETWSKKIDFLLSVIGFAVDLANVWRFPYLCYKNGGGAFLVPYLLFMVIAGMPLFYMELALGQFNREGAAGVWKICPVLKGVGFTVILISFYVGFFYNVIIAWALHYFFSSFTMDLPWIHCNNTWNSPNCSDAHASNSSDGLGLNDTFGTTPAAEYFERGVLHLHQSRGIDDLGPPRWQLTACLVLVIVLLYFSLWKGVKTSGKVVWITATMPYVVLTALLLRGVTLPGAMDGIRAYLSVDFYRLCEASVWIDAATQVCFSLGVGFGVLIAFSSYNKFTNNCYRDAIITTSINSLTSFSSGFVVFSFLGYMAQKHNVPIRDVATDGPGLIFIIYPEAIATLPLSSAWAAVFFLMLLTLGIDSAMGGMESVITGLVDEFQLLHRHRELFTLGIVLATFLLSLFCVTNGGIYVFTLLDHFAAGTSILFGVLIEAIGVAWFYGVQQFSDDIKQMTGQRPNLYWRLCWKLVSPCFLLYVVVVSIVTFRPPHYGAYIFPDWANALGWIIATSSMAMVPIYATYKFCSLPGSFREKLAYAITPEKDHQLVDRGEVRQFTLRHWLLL
Chain of Cytochrome P450 2D6 (P10635 whole entry): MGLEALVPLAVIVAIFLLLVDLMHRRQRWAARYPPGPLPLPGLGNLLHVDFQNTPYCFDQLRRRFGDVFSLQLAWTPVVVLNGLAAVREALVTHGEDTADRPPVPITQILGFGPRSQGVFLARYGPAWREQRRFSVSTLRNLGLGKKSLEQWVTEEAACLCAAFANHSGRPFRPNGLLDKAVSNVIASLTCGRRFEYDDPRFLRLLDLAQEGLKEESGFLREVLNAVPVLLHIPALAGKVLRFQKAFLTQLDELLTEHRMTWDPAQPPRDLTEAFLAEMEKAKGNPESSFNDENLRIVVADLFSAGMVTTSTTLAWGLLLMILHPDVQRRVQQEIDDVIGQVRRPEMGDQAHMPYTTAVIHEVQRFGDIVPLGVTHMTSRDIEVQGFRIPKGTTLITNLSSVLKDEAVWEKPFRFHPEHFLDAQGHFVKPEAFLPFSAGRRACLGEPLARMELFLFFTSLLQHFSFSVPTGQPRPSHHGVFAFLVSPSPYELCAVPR

Usually IC50 stands for the concentration needed to halve the response being measured. A high value points to a need for much substance. For `CCN(CC)C(=O)C[S+]([O-])C1c2ccccc2-c2ccccc21` (racemic), the IC50 (in data set [1]; against Cytochrome P450 2C19) was greater than 100 µM throughout. In addition, the Time in the data set on Rattus norvegicus [2] stood at 99 min. In the data set filed under Canis familiaris, the result was inactive.

One may read the inhibition as the change of the read-out against control, counted positive when it falls. Read a low inhibition as a weak effect. For `O=C(C[S+]([O-])C1c2ccccc2-c2ccccc21)N1CCOCC1` (racemic), in data set [1], the IC50 is greater than 100 µM. Moreover, the Time in the data set with Rattus norvegicus [3] amounted to 158 min. The molecule also yielded an inhibition at 10 µM against CYP2C19 of 30%. The result in the data set listed under Canis familiaris was inactive.

For `NC(=O)C[S+]([O-])C(c1ccccc1)c1ccccc1` (racemic) [MODAFINIL], the Time in the data set on Rattus norvegicus [2] came to 117 min. The “inhibition (INH)” value on Cytochrome P450 3A4 and against Cytochrome P450 2D6 was “Not Active” in each case. In the data set with Plasma [4], this molecule registered a concentration greater than 30 µM. Besides, the result in the data set listed under Canis familiaris was inactive.

Take `CC1([S+]([O-])CC(N)=O)c2ccccc2-c2ccccc21` (racemic): the 50% inhibitory concentration (IC50) in data set [1] was greater than 100 µM. The Time with Rattus norvegicus [2] turned out to be 71 min. Also, the inhibition at 10 µM on CYP2C19 is 26%.

What is called Cmax is the highest concentration seen after dosing. By Tmax is commonly meant the time from dosing to the highest level. The molecule `OC1c2ccccc2-c2ccccc21` returned an IC50 in [1] of 9 µM. Moreover, the Time in the data set with Rattus norvegicus [2] amounted to 163 min. The Cmax with Plasma [5] was 263 ng/g; in the data set with Brain [8], 4384 ng/g. Besides, the Tmax in the data set on Plasma [6] was 120 min; in the data set with Brain [9], 48 min. Also, the figures for the AUCt with Plasma [7] and in the data set on Brain [10] were 1081 ng·h/g and 11639 ng·h/g, respectively.

On to `O=C(C[S+]([O-])C1c2ccccc2-c2ccccc21)NCCO` (racemic), for which the IC50 (in data set [1]; on Cytochrome P450 2C19) was greater than 100 µM throughout. Besides, the Time with Rattus norvegicus [2] was 167 min. For the same molecule, the outcome in the data set filed under Canis familiaris was inactive.

Turning to `NC(=O)[C@H](CO)NC(=O)C[S+]([O-])C1c2ccccc2-c2ccccc21` (mixture of isomers), the half-inhibitory concentration (IC50) (in [1]; on Cytochrome P450 2C19) was greater than 100 µM each time. The Time in the data set with Rattus norvegicus [2] is on record as 136 min. The outcome in the data set listed under Canis familiaris was inactive.

For the molecule `NC(=O)C[S+]([O-])C1c2ccccc2-c2ccccc21` (racemic), the IC50 (in [1]; against Cytochrome P450 2C19) was greater than 100 µM each time. The Time in the data set with Rattus norvegicus [2] was found to be 116 min. Moreover, the outcome in the data set listed under Canis familiaris was inactive.

With `NC(=O)CNC(=O)C[S+]([O-])C1c2ccccc2-c2ccccc21` (racemic), the IC50 (in [1]; on Cytochrome P450 2C19) was greater than 100 µM in each case. In addition, the Time in the data set on Rattus norvegicus [2] came to 140 min. Besides, the result in the data set filed under Canis familiaris was inactive.

In the case of `C[C@H](NC(=O)C[S+]([O-])C1c2ccccc2-c2ccccc21)C(N)=O` (mixture of isomers), the IC50 (in data set [1]; at Cytochrome P450 2C19) was greater than 100 µM throughout. Besides, in the data set with Rattus norvegicus [2], the Time turned out to be 151 min. Besides, the result in the data set filed under Canis familiaris was inactive.

In the case of `NC(=O)[C@@H]1CCCN1C(=O)C[S+]([O-])C1c2ccccc2-c2ccccc21` (mixture of isomers), the IC50 (in data set [1]; at Cytochrome P450 2C19) was greater than 100 µM in each case. The Time with Rattus norvegicus [2] is reported as 169 min. Also, in the data set filed under Canis familiaris, the result was inactive.

Molecule `CNC(=O)C[S+]([O-])C1c2ccccc2-c2ccccc21` (racemic) showed an IC50 in data set [1] greater than 100 µM. Further, the Time in the data set with Rattus norvegicus [2] was found to be 83 min. Moreover, 10 µM produced 48% inhibition on CYP2C19. Also, the result in the data set filed under Canis familiaris was inactive.

For the molecule `O=C1c2ccccc2-c2ccccc21`, the values for the Cmax in the data set with Plasma [11] and with Brain [14] were 255 ng/g and 971 ng/g, respectively. The Tmax was found to be 72 min in the data set on Plasma [12] and 48 min with Brain [15]. Besides, the values for the AUCt with Plasma [13] and with Brain [16] were 939 ng·h/g and 2349 ng·h/g, respectively.

`O=C(C[S+]([O-])C1c2ccccc2-c2ccccc21)N1CCNCC1` (racemic): the concentration for half-maximal inhibition (IC50) (in data set [1]; against Cytochrome P450 2C19) was greater than 100 µM each time. Further, in the data set on Rattus norvegicus [3], the Time is on record as 119 min. The result in the data set listed under Canis familiaris was inactive.

Regarding `CC(=O)N1CCN(C(=O)C[S+]([O-])C2c3ccccc3-c3ccccc32)CC1` (racemic), the IC50 (in [1]; at Cytochrome P450 2C19) was greater than 100 µM each time. Moreover, the Time with Rattus norvegicus [3] came out at 146 min. For the same molecule, the result in the data set listed under Canis familiaris was inactive. Moreover, the Cmax in data set [17] was 6290 ng/g; in [20], 416 ng/g. In addition, the Tmax in data set [18] and in data set [21] was 48 min in each case. Moreover, the AUCt in the data set on Plasma [19] is 7501 ng·h/g; in the data set with Brain [22], 295 ng·h/g.
